# Laboratory results as given in ChEMBL document CHEMBL4706775, “Discovery of Arylsulfonamide Na1.7 Inhibitors: IVIVC, MPO Methods, and Optimization of Selectivity Profile” (ACS Med Chem Lett, 2021).
# Legend:
# [1] = target: Sodium channel protein type 9 subunit alpha (Homo sapiens, UniProt Q15858); assay: Inhibition of human Nav1.7 alpha expressed in HEK293 cells incubated for 5 mins with 6 consecutive train pulses to -10 mV at 0.1 Hz and holding potential of -65 mV by Qube-automated patch clamp assay; format: cell-based
# Sodium channel protein type 9 subunit alpha, sequence (Q15858 whole entry): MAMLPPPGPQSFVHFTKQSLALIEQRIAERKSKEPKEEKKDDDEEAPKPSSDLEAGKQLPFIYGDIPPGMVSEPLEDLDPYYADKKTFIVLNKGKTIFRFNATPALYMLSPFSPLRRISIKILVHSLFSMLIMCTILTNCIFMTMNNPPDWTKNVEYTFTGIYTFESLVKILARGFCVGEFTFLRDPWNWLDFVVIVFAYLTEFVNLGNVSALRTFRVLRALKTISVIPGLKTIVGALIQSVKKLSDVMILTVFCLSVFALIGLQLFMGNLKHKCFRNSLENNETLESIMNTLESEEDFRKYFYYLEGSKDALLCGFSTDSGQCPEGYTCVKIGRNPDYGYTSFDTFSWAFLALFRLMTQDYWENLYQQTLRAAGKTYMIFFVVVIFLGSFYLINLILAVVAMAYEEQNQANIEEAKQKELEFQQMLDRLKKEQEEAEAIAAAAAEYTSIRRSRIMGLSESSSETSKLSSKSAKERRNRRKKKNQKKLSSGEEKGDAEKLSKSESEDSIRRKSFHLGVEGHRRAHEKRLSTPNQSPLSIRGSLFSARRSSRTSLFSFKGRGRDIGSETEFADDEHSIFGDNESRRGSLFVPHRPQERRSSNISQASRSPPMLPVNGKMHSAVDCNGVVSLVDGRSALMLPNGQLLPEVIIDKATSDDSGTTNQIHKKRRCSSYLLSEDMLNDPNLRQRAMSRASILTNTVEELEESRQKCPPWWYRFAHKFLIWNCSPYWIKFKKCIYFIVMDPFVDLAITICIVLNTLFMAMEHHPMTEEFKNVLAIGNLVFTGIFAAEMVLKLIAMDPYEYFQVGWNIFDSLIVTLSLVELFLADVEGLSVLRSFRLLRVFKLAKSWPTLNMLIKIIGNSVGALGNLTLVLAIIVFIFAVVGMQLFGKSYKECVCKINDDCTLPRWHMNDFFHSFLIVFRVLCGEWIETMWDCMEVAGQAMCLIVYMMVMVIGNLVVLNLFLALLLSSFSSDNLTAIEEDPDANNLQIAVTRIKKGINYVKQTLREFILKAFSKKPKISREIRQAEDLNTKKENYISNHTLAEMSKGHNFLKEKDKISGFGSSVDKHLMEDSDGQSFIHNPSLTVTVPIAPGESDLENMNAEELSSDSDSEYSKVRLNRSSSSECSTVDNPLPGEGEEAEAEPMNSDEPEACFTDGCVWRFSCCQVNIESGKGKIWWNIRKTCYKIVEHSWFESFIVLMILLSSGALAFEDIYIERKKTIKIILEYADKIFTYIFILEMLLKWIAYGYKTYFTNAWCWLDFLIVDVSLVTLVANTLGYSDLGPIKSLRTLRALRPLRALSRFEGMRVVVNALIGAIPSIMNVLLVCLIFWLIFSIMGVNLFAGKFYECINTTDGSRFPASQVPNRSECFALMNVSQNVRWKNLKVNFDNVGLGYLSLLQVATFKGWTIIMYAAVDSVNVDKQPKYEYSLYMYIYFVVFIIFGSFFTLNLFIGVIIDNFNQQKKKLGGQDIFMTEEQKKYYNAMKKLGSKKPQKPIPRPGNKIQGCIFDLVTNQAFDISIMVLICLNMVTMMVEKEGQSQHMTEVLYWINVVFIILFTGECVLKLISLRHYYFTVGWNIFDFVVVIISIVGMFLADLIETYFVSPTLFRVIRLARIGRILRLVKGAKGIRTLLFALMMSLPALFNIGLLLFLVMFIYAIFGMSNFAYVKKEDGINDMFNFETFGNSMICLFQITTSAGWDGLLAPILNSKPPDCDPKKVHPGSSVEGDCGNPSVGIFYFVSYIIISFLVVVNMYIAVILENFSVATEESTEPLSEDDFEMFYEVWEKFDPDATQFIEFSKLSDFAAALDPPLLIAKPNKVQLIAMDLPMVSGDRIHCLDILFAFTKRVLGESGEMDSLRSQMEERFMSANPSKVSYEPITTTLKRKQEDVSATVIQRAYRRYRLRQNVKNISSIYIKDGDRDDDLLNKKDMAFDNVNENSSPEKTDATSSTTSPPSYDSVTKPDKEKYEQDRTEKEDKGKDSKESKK
# [2] = target: Sodium channel protein type 8 subunit alpha (Homo sapiens, UniProt Q9UQD0); assay: Inhibition of human Nav1.6 alpha expressed in HEK293 cells incubated for 5 mins with 6 consecutive train pulses to -10 mV at 0.1 Hz and holding potential of -65 mV by Qube-automated patch clamp assay; format: ADME, cell-based
# Sodium channel protein type 8 subunit alpha, sequence (Q9UQD0 whole entry): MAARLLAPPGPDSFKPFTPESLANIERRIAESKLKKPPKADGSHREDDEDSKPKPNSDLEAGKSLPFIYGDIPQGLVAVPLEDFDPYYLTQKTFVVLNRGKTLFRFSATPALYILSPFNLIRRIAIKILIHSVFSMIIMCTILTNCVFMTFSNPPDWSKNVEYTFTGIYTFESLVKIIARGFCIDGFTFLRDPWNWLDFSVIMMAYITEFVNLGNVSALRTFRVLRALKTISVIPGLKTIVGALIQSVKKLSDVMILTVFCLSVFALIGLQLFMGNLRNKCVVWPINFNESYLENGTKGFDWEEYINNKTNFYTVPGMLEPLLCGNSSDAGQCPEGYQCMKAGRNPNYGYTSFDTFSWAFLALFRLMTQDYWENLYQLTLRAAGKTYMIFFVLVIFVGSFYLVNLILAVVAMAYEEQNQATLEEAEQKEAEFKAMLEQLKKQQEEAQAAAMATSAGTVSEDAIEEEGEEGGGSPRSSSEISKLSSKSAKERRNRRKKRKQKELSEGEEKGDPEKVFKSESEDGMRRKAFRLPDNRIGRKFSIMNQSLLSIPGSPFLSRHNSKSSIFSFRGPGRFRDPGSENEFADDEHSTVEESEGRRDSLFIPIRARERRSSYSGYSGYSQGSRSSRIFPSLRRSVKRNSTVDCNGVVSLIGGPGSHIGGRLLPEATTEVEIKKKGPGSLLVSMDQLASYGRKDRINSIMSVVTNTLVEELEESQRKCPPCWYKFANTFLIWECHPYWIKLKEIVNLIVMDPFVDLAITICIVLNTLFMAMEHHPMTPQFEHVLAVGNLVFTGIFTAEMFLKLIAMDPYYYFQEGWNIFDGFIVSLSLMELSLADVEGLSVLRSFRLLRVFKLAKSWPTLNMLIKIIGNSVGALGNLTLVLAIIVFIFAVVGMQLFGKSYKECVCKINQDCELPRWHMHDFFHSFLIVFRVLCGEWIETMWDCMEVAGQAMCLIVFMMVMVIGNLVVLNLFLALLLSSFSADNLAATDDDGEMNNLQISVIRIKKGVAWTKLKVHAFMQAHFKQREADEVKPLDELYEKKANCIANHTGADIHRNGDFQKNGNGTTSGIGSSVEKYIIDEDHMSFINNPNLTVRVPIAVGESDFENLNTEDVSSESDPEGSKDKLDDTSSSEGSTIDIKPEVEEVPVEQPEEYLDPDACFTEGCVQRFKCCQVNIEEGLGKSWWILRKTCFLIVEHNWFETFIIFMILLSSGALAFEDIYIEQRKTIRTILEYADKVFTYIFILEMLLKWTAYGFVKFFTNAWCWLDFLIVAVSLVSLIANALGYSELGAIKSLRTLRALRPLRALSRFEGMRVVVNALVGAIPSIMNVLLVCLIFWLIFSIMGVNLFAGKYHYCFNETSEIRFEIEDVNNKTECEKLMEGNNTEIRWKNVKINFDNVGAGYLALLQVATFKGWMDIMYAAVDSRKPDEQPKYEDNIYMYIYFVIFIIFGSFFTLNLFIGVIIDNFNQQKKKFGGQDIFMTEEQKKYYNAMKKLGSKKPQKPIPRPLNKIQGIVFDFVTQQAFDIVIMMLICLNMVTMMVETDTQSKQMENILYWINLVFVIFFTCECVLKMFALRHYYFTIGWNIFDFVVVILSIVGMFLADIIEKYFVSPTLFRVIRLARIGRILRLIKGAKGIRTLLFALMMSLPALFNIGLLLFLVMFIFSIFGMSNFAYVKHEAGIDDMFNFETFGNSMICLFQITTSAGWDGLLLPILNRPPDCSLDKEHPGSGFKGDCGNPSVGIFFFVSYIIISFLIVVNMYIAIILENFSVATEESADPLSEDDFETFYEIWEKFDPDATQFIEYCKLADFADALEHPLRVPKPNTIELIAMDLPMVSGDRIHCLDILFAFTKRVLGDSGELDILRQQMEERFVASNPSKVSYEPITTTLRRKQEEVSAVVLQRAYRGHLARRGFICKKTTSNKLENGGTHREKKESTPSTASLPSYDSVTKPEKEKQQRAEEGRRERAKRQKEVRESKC
# [3] = Volume of distribution at steady state in rat; format: ADME; conditions: in vivo, read-out: Vdss
# Nav1.5 = Nav1.5 (Homo sapiens, UniProt Q14524); assay: Inhibition of human Nav1.5 alpha expressed in HEK293 cells expressed in HEK293 cells incubated for 5 mins with 6 consecutive train pulses to -10 mV at 0.1 Hz and holding potential of -65 mV by Qube-automated patch clamp assay; format: ADME, cell-based; conditions: HEK293 cells expressing human Nav1.5 alpha
# [4] = Inhibition of rhesus monkey Nav1.7 alpha expressed in HEK293 cells; format: cell-based, Macaca mulatta
# [5] = Oral bioavailability in dog; format: ADME, organism-based, Canis lupus familiaris; conditions: in vivo
# [6] = Intrinsic Clearance in rhesus monkey; format: ADME, Macaca mulatta
# [7] = Drug concentration in mouse plasma at 100 mg/kg, po measured after 1.25 hrs; format: ADME, organism-based
# [8] = Oral bioavailability in rhesus monkey; format: ADME, organism-based, Macaca mulatta; conditions: in vivo
# Mus musculus [9] = assay: Reversal of formalin-induced nociception in po dosed C57BL/6 mouse pretreated with compound for 15 mins followed by formalin challenge and measured after 20 to 35 mins; format: functional; conditions: time min <=75
# In short: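 C57BL/6 mice given compound orally at three dose levels or vehicle (10% Tween 80, 5 mL/kg) 15 min before formalin injection; nociceptive behaviors scored in phase 1 and phase 2; N = 8/group; within-subject ANOVA and 1-sample t test versus vehicle.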
# [10] = Selectivity ratio of IC50 for human Nav 1.6 alpha expressed in HEK293 cells to IC50 for human Nav 1.7 alpha expressed in HEK293 cells
# [11] = target: T1, Nuclear receptor subfamily 1 group I member 2 (Homo sapiens, UniProt O75469); assay: Activation of PXR (unknown origin); format: ADME
# T1 sequence (O75469 whole entry): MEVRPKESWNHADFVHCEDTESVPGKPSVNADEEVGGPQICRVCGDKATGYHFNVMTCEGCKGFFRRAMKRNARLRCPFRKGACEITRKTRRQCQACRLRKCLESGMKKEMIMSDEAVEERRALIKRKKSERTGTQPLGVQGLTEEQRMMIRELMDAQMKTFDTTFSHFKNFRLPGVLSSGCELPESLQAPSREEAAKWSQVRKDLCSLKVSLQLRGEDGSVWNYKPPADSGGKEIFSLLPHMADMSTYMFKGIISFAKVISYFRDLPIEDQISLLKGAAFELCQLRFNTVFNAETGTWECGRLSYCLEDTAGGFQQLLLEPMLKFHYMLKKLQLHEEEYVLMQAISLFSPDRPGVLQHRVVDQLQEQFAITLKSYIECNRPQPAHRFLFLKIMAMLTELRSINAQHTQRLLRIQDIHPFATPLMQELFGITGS
# [12] = Selectivity ratio of IC50 for human Nav 1.5 expressed in HEK293 cells to IC50 for human Nav 1.7 alpha expressed in HEK293 cells
# Mus musculus [13] = species on record: Mus musculus; assay: Analgesic activity in mouse models of formalin-induced nociception assessed as reduction in paw pain; format: functional
# [14] = Drug concentration in mouse CSF at 100 mg/kg, po measured after 1.25 hrs; format: ADME, organism-based, Cerebrospinal fluid; conditions: read-out: Ct
# [15] = Half life in dog; format: ADME, Canis lupus familiaris; conditions: in vivo
# [16] = Kinetic solubility of compound at pH 2 by HPLC analysis; format: physicochemical; conditions: buffer, read-out: Kinetic_solubility
# P-glycoprotein [17] = assay: Substrate activity at rat p-glycoprotein assessed as efflux ratio of permeability across basal to apical membrane over apical to basal membrane; format: ADME; conditions: not told
# [18] = Half life in rhesus monkey; format: ADME, Macaca mulatta; conditions: in vivo
# [19] = Drug concentration in plasma of formalin-induced C57BL/6 mouse model of formalin-induced pain at 300 mg/kg, po pretreated with compound for 15 mins followed by formalin challenge and measured after […]; format: ADME, organism-based
# [20] = Dissociation constant, pKa of the sulfonamide compound; format: physicochemical
# [21] = Protein binding in mouse plasma; format: ADME, cell-free; conditions: read-out: PPB (converted)
# [22] = Half life in rat; format: ADME; conditions: in vivo
# [23] = Drug concentration in mouse brain at 100 mg/kg, po measured after 1.25 hrs; format: ADME, organism-based; conditions: read-out: Ct
# [24] = Volume of distribution at steady state in rhesus monkey; format: ADME, Macaca mulatta; conditions: in vivo, read-out: Vdss
# [25] = Oral bioavailability in rat; format: ADME, organism-based; conditions: in vivo
# [26] = Intrinsic clearance in rat at 0.05 mg/kg, iv administered as cassette dose or 2 mg/kg, iv administered as single dose; conditions: in vivo
# P-glycoprotein [27] = assay: Substrate activity at human p-glycoprotein assessed as efflux ratio of permeability across basal to apical membrane over apical to basal membrane; format: ADME; conditions: not told
# [28] = Distribution coefficient, log D of the compound by MSD HPLC analysis; format: physicochemical; conditions: octanol/water
# PXR = target: T2, PXR (Homo sapiens, UniProt O75469); assay: Activation of PXR (unknown origin) relative to control; format: ADME
# T2 sequence (O75469 whole entry): T1 sequence (O75469 whole entry)
# [29] = Protein binding in rhesus monkey plasma; format: ADME, cell-free, Macaca mulatta; conditions: read-out: PPB (converted)
# [30] = Kinetic solubility of compound at pH 7 by HPLC analysis; format: physicochemical; conditions: buffer, read-out: Kinetic_solubility
# [31] = Unbound plasma concentration in rhesus monkey at 19.2 mg/kg; format: ADME, organism-based, Macaca mulatta; conditions: in vivo
# In short: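 Anesthetized rhesus monkeys, n = 4, imaged by olfactory-bulb fMRI over 2 h; IV infusion in 30% Captisol (~8 mL/animal) started at 1 h and continued for 1 h; unbound plasma concentration determined alongside olfactory inhibition.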
# Mus musculus [32] = assay: Analgesic activity against formalin-induced nociception in po dosed C57BL/6J mouse pretreated with compound for 15 mins followed by formalin challenge and measured after […]; format: functional, organism-based
# [33] = Clearance in rat; format: ADME; conditions: in vivo
# Cytochrome P450 3A4 = Cytochrome P450 3A4 (Homo sapiens, UniProt P08684); assay: Inhibition of CYP3A4 (unknown origin); format: ADME
# Cytochrome P450 3A4, sequence (P08684 whole entry): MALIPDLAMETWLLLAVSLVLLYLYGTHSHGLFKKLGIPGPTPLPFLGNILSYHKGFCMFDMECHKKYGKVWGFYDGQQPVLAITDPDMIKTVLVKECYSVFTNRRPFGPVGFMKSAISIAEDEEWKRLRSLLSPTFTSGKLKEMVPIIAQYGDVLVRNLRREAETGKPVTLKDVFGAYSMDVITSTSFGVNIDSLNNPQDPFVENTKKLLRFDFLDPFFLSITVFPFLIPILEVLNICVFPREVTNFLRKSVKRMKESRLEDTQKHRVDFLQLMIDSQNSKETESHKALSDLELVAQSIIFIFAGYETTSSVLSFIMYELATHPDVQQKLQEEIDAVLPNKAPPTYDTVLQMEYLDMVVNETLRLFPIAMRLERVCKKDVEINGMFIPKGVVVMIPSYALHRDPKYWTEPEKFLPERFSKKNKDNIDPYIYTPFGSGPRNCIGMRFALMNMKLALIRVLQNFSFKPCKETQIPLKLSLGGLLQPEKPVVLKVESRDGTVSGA
# [34] = Drug concentration in plasma of formalin-induced C57BL/6 mouse model of formalin-induced pain at 100 mg/kg, po pretreated with compound for 15 mins followed by formalin challenge and measured after […]; format: ADME, organism-based
# Cytochrome P450 2D6 = Cytochrome P450 2D6 (Homo sapiens, UniProt P10635); assay: Inhibition of […] (unknown origin); format: ADME
# [35] = Clearance in rhesus monkey; format: ADME, Macaca mulatta; conditions: in vivo
# [36] = Dissociation constant, pKa of the amine compound; format: physicochemical
# Cytochrome P450 2C9 = Cytochrome P450 2C9 (Homo sapiens, UniProt P11712); assay: Inhibition of CYP2C9 (unknown origin); format: ADME
# Cytochrome P450 2C9, sequence (P11712 whole entry): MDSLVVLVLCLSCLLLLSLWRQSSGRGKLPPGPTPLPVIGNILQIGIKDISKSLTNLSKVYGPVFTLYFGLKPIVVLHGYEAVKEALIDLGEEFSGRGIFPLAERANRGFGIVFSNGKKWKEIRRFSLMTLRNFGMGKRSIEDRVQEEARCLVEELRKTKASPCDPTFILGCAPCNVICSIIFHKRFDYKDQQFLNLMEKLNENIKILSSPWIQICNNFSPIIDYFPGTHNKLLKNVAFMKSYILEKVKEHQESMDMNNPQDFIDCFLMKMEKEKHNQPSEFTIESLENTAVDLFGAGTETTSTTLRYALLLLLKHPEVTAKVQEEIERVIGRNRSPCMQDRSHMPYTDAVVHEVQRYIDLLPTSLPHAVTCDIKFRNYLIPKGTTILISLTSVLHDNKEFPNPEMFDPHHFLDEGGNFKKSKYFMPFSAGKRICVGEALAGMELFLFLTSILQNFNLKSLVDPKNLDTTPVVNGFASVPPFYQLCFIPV
# [37] = Protein binding in human plasma; format: ADME, cell-free; conditions: read-out: PPB (converted)
# [38] = Apparent permeability in MDCK cells by Monolayer assay; format: ADME, cell-based, Canis lupus familiaris; conditions: dog
# [39] = Volume of distribution at steady state in dog; format: ADME, Canis lupus familiaris; conditions: in vivo, read-out: Vdss
# [40] = Drug concentration in plasma of formalin-induced C57BL/6 mouse model of formalin-induced pain at 30 mg/kg, po pretreated with compound for 15 mins followed by formalin challenge and measured after […]; format: ADME, organism-based
# [41] = Clearance in dog; format: ADME, Canis lupus familiaris; conditions: in vivo
# [42] = Intrinsic Clearance in dog; format: ADME, Canis lupus familiaris
compound,measurement,setting,value
CN[C@H](CNc1cc(F)c(S(=O)(=O)Nc2ncns2)cc1Cl)Cc1ccccc1,IC50,[1],1.09 µM
same,IC50,[2],> 34 µM
CN[C@H](CNc1cc(F)c(S(=O)(=O)Nc2ncc(F)s2)cc1Cl)CC(C)(C)C.Cl,Vd,[3],2.1 L/kg
same,IC90 at 5 min,Nav1.5,3.6 µM
same,IC50,[4],0.31 µM
same,bioavailability,[5],25%
same,CLint scaled,[6],610 mL/min/kg
same,concentration at 1.25 h,[7],4.9 µM
same,bioavailability,[8],2%
same,EC90,Mus musculus [9],0.36 µM
same,Ratio IC50,[10],60
same,EC50,[11],10 µM
same,Ratio IC50,[12],>390
same,IC90,Mus musculus [13],0.22 µM
same,concentration at 1.25 h,[14],0.005 µM
same,half-life,[15],6 h
same,solubility kinetic,[16],170 µM
same,efflux ratio,P-glycoprotein [17],> 14
same,half-life,[18],1.3 h
same,concentration at 1.75 h,[19],8.86 µM
same,IC50,[1],0.3 µM
same,pKa,[20],5.4
same,fraction unbound,[21],0.06
same,half-life,[22],2.5 h
same,concentration at 1.25 h,[23],0.1 µM
same,Vd,[24],0.3 L/kg
same,bioavailability,[25],100%
same,CL,[26],1670 mL/min/kg
same,efflux ratio,P-glycoprotein [27],4.9
same,logD,[28],1.7
same,Emax,PXR,80%
same,fraction unbound,[29],0.02
same,solubility kinetic,[30],148 µM
same,Cp(f),[31],1.5 µM
same,IC50,"Mus musculus [32]; Mus musculus, C57BL/6J",4.08 µM
same,IC90,Mus musculus [32]; time 1.75 hrs,6.04 µM
same,clearance,[33],29 mL/min/kg
same,IC50,Cytochrome P450 3A4,> 50 µM
same,concentration at 1.75 h,[34],6.64 µM
same,IC50,Cytochrome P450 2D6,20 µM
same,clearance,[35],11 mL/min/kg
same,pKa,[36],9
same,IC50,Cytochrome P450 2C9,28 µM
same,fraction unbound,[37],0.02
same,Papp,[38],8 ×10⁻⁶ cm/s
same,Vd,[39],0.8 L/kg
same,concentration at 1.75 h,[40],3.27 µM
same,IC50,[2],18.7 µM
same,clearance,[41],4.5 mL/min/kg
same,CLint scaled,[42],200 mL/min/kg
CN[C@H](CNc1cc(F)c(S(=O)(=O)Nc2nccs2)cc1Cl)Cc1ccccc1,IC50,[1],0.24 µM
same,CL,[26],4820 mL/min/kg
same,Papp,[38],10 ×10⁻⁶ cm/s
same,IC50,[2],> 34 µM
CN[C@H](CNc1cc(F)c(S(=O)(=O)Nc2ncc(F)s2)cc1Cl)CC12CC(C1)C2,IC50,[1],0.12 µM
same,CL,[26],2300 mL/min/kg
same,Papp,[38],10 ×10⁻⁶ cm/s
same,IC50,[2],> 34 µM
CN(C)[C@H](CNc1cc(F)c(S(=O)(=O)Nc2nccs2)cc1Cl)Cc1ccccc1,IC50,[1],0.85 µM
same,IC50,[2],> 34 µM
CN[C@H](CNc1cc(F)c(S(=O)(=O)Nc2ncc(F)s2)cc1Cl)CC1CC1,IC50,[1],5.54 µM
same,CL,[26],380 mL/min/kg
same,Papp,[38],3 ×10⁻⁶ cm/s
same,IC50,[2],> 34 µM
CN[C@H](CNc1cc(F)c(S(=O)(=O)Nc2ncc(F)s2)cc1Cl)CC1(C)CC1,IC50,[1],0.72 µM
same,CL,[26],830 mL/min/kg
same,Papp,[38],7 ×10⁻⁶ cm/s
same,IC50,[2],> 34 µM
CN[C@H](CNc1cc(F)c(S(=O)(=O)Nc2ncc(F)s2)cc1Cl)CC1CCC1,IC50,[1],1.78 µM
same,CL,[26],8090 mL/min/kg
same,Papp,[38],5 ×10⁻⁶ cm/s
same,IC50,[2],> 34 µM
CN[C@H](CNc1cc(F)c(S(=O)(=O)Nc2ncc(F)s2)cc1Cl)Cc1ccccc1,IC50,[1],0.4 µM
same,CL,[26],3020 mL/min/kg
same,Papp,[38],8 ×10⁻⁶ cm/s
same,IC50,[2],> 34 µM
CN[C@H](CNc1cc(F)c(S(=O)(=O)Nc2ncc(F)s2)cc1Cl)C[Si](C)(C)C,IC50,[1],0.044 µM
same,CL,[26],500 mL/min/kg
same,IC50,[2],3.13 µM
O=S(=O)(Nc1nccs1)c1cc(Cl)c(NCC2(Cc3ccccc3)CCCN2)cc1F (configuration not stated),IC50,[1],0.025 µM
same,CL,[26],5830 mL/min/kg
same,Papp,[38],13 ×10⁻⁶ cm/s
same,IC50,[2],0.42 µM
N[C@H](CNc1cc(F)c(S(=O)(=O)Nc2nccs2)cc1Cl)Cc1ccccc1,IC50,[1],> 34 µM
same,IC50,[2],> 34 µM
CC1(CNc2cc(F)c(S(=O)(=O)Nc3nccs3)cc2Cl)CCCN1 (stereo in doubt; 4),IC50,[1],2.97 µM
same,IC50,[2],2.08 µM
CC1(CNc2cc(F)c(S(=O)(=O)Nc3nccs3)cc2Cl)CCCN1 (stereo in doubt; 5),IC50,[1],0.9 µM
same,IC50,[2],0.86 µM
O=S(=O)(Nc1nccs1)c1cc(Cl)c(NCC2CCCN2)cc1F (stereo in doubt; 6),IC50,[1],> 34 µM
same,IC50,[2],> 34 µM
O=S(=O)(Nc1nccs1)c1cc(Cl)c(NCC2CCCN2)cc1F (stereo in doubt; 7),IC50,[1]; hek293,> 34 µM
same,IC50,[2]; hek293,> 34 µM
CNC(C)(CNc1cc(F)c(S(=O)(=O)Nc2nccs2)cc1Cl)Cc1ccccc1 (stereo in doubt; 9),IC50,[1],> 34 µM
same,IC50,[2],> 34 µM
CNC(C)(CNc1cc(F)c(S(=O)(=O)Nc2nccs2)cc1Cl)Cc1ccccc1 (stereo in doubt; 10),IC50,[1],1.14 µM
same,IC50,[2]; hek293,> 34 µM
